The source made the active and inactive calls. The rule behind the calls is not given here.
Columns and labels:
[1] = Cytotoxicity against human HuH7 cells assessed as cell viability at 20 uM after 3 days by XTT method relative to control; type: cell-based, Huh-7; settings: read-out: Activity
In short: (§1)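 Uninfected Huh-7 cells were seeded at 5 × 10^3 cells/well in maintenance medium. They were exposed to compound at 20 or 200 µM, diluted into medium from 10 mM DMSO stocks, with 0.1% DMSO as control. Incubation was 3 days at 37 °C in humidified 5% CO2. Viability was read by XTT, run in parallel with the antiviral assays.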

dengue virus type 2 [2] = experiment: Antiviral activity against Fluc-tagged DENV2 strain 16681 infected in human HuH7 cells assessed as inhibition of viral replication at 10 uM after 3 days by luciferase reporter gene assay relative to control; type: functional; settings: Thailand/16681/84, Huh-7, 72 h
In short: (§2)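 Huh-7-DV-Fluc cells seeded at 2 × 10^4 per well, exposed to 1 or 10 µM for 3 days against a 0.1% DMSO control. Firefly luciferase activity (Bright-Glo) read as DENV-2 replication; percent inhibition relative to control.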

dengue virus type 2 [3] = experiment: Antiviral activity against Fluc-tagged DENV2 strain 16681 infected in human HuH7 cells assessed as inhibition of viral replication at 1 uM after 3 days by luciferase reporter gene assay relative to control; type: functional; settings: Thailand/16681/84, Huh-7, 72 h; in short: as §2
[4] = Cytotoxicity against human HuH7 cells assessed as cell viability at 200 uM after 3 days by XTT method relative to control; type: cell-based, Huh-7; settings: read-out: Activity; in short: as §1
dengue virus type 2 [5] = experiment: Antiviral activity against Fluc-tagged DENV2 strain 16681 infected in human HuH7 cells after 3 days by luciferase reporter gene assay; type: functional, organism-based; settings: Thailand/16681/84, Huh-7, 72 h
[6] = Cytotoxicity against human HuH7 cells assessed as growth inhibition after 3 days by XTT method; type: cell-based, Huh-7
In short: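 Uninfected Huh-7 cells were seeded at 5 × 10^3 cells/well and treated for 3 days at 37 °C in humidified 5% CO2. Viability was read by XTT against a 0.1% DMSO control. CC50 was taken as the concentration giving 50% growth inhibition.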

dengue virus type 2 [7] = experiment: Potency index, ratio of ribavirin IC50 to compound IC50 for antiviral activity against Fluc-tagged DENV2 strain 16681 infected in human HuH7 cells; type: functional, Thailand/16681/84
[8] = Selectivity index, ratio of CC50 for human HuH7 cells to IC50 for Fluc-tagged DENV2 strain 16681 infected in human HuH7 cells; type: toxicity, cell-based; settings: read-out: Ratio CC50/IC50
In short: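 SI is calculated as CC50/IC50. CC50 is 50% growth inhibition of uninfected Huh-7 cells by XTT after 3 days. IC50 is 50% inhibition of DENV-2 replication in Huh-7-DV-Fluc replicon cells (2 × 10^4 cells/well), measured by firefly luciferase after 3 days of treatment with a 0.1% DMSO control.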

dengue virus type 3 = experiment: Antiviral activity against Fluc-tagged DENV3 infected in human HuH7 cells after 3 days by luciferase reporter gene assay; type: functional, organism-based; settings: Huh-7, 72 h
dengue virus type 4 = experiment: Antiviral activity against Fluc-tagged DENV4 infected in human HuH7 cells after 3 days by luciferase reporter gene assay; type: functional, organism-based; settings: Huh-7, 72 h
dengue virus type 1 = experiment: Antiviral activity against Fluc-tagged DENV1 infected in human HuH7 cells after 3 days by luciferase reporter gene assay; type: functional, organism-based; settings: Huh-7, 72 h
dengue virus type 2 [9] = experiment: Antiviral activity against DENV2 strain 16681 infected in ICR suckling mouse assessed as protection against mouse death at 1 to 5 mg/kg, ip treated on day 1,3 and 5 post infection measured daily for 6 days; type: functional, organism-based; settings: Thailand/16681/84
In short: (§3)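 Six-day-old ICR suckling mice, n = 5/group, given 2.5 × 10^5 pfu DENV-2 intracerebrally, then 1, 5, 10 or 20 mg/kg intraperitoneally at 1, 3 and 5 dpi. Controls were DENV plus ip saline, and 60 °C heat-inactivated DENV (mock). Survival, clinical score (paralysis, anorexia, asthenia) and body weight were recorded daily for 6 days.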

dengue virus type 2 [10] = experiment: Antiviral activity against DENV2 strain 16681 infected in ICR suckling mouse assessed as protection against paralysis at 1 to 5 mg/kg, ip treated on day 1,3 and 5 post infection measured daily for 6 days; type: functional, organism-based; settings: Thailand/16681/84; in short: as §3
dengue virus type 2 [11] = experiment: Antiviral activity against DENV2 strain 16681 infected in ICR suckling mouse assessed as protection against anorexia at 1 to 5 mg/kg, ip treated on day 1,3 and 5 post infection measured daily for 6 days; type: functional, organism-based; settings: Thailand/16681/84; in short: as §3
dengue virus type 2 [12] = experiment: Antiviral activity against DENV2 strain 16681 infected in ICR suckling mouse assessed as protection against asthenia at 1 to 5 mg/kg, ip treated on day 1,3 and 5 post infection measured daily for 6 days; type: functional, organism-based; settings: Thailand/16681/84; in short: as §3
dengue virus type 2 [13] = experiment: Antiviral activity against Fluc-tagged DENV2 strain 16681 infected in human HuH7 cells assessed as reduction in viral replication by measuring NS5 gene expression at 0.5 to 5 uM after 3 days by RT-qPCR assay; type: functional, organism-based; settings: Thailand/16681/84
In short: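 DENV-2 (16681) replicating Huh-7 cells exposed to 0.5, 1, 2.5 and 5 µM for 3 days; 0.1% DMSO mock. Total RNA analysed by RT-qPCR with NS5-targeted primers, normalised to cellular GAPDH mRNA; means ± SD of triplicate experiments.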

dengue virus type 2 [14] = experiment: Antiviral activity against Fluc-tagged DENV2 strain 16681 infected in human HuH7 cells assessed as reduction in viral replication by measuring NS2B protein expression at 0.5 to 5 uM after 3 days by immunoblot analysis; type: functional, organism-based; settings: Thailand/16681/84
In short: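 DENV-2 (16681) replicating Huh-7 cells treated with 0.5, 1, 2.5 and 5 µM for 3 days; 0.1% DMSO mock. Whole-cell lysates immunoblotted overnight with rabbit polyclonal anti-NS2B (1:3000); GAPDH (1:10000) as loading control.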

Compound	viability at 72 h, 20 µM [1] [%]	inhibition at 10 µM (dengue virus type 2 [2]) [%]	inhibition at 1 µM (dengue virus type 2 [3]) [%]	viability at 72 h, 200 µM [4] [%]	other results
COc1ccc(-n2nc(-c3ccccc3)cc2-c2ccc3cc(F)ccc3n2)cc1	116	20.7	7.81	97.3	
Fc1ccc(-c2cc(-c3ccc4cc(F)ccc4n3)nn2-c2ccccc2)cc1	88.3	6.14	3.58	89.7	
COc1ccc(-c2cc(-c3ccc4cc(F)ccc4n3)nn2-c2ccccc2)cc1	95.6	7.15	4.14	93.7	
NS(=O)(=O)c1ccc(-n2nc(-c3ccccc3)cc2-c2ccc3cc(F)ccc3n2)cc1	89.2	11.8	4.52	83.6	
NS(=O)(=O)c1ccc(-n2nc(-c3ccc(F)cc3)cc2-c2ccc3cc(F)ccc3n2)cc1	91.1	12.8	5.71	43	
COc1ccc(-c2cc(-c3ccc4cc(F)ccc4n3)n(-c3ccc(OC)cc3)n2)cc1	95.8	65.7	46.9	98.4	IC50 (dengue virus type 2 [5]): 1.09 µM; CC50 at 72 h [6]: > 200 µM; Ratio IC50 (dengue virus type 2 [7]): 10; selectivity ratio [8]: > 183
COc1ccc(-c2cc(-c3ccc4cc(F)ccc4n3)n(-c3ccccc3)n2)cc1	104	8.09	5.31	98.9	
Fc1ccc(-c2cc(-c3ccc4cc(F)ccc4n3)n(-c3ccc(F)cc3)n2)cc1	95.3	22.4	8.91	86.5	
COc1ccc(-n2nc(-c3ccc(F)cc3)cc2-c2ccc3cc(F)ccc3n2)cc1	89.1	15.8	6.12	52.5	
COc1ccc(-c2cc(-c3ccc4cc(F)ccc4n3)n(-c3ccc(F)cc3)n2)cc1	98.8	55.3	41.4	95.4	IC50 (dengue virus type 2 [5]): 1.36 µM; CC50 at 72 h [6]: > 200 µM; Ratio IC50 (dengue virus type 2 [7]): 10; selectivity ratio [8]: > 147
Fc1ccc(-c2cc(-c3ccc4cc(F)ccc4n3)n(-c3ccccc3)n2)cc1	88.1	25.4	11.2	87.5	
COc1ccc(-c2cc(-c3ccc4cc(F)ccc4n3)n(-c3ccc(S(N)(=O)=O)cc3)n2)cc1	83.7	85.3	59	89.5	IC50 (dengue virus type 3): 0.73 µM; IC50 (dengue virus type 4): 1.56 µM; IC50 (dengue virus type 1): 1.21 µM; Activity (dengue virus type 2 [9]): Active; Activity (dengue virus type 2 [10]): Active; Activity (dengue virus type 2 [11]): Active; IC50 (dengue virus type 2 [5]): 0.81 µM; CC50 at 72 h [6]: > 200 µM; Ratio IC50 (dengue virus type 2 [7]): 10; Activity (dengue virus type 2 [12]): Active; Activity (dengue virus type 2 [13]): Active; Activity (dengue virus type 2 [14]): Active; selectivity ratio [8]: > 247
Fc1ccc2nc(-c3cc(-c4ccccc4)n(-c4ccccc4)n3)ccc2c1	124	15.3	5.21	115	
Fc1ccc(-n2nc(-c3ccccc3)cc2-c2ccc3cc(F)ccc3n2)cc1	97.8	8.31	4.36	91.6	
NC(=O)c1ncn([C@@H]2O[C@H](CO)[C@@H](O)[C@H]2O)n1 [RIBAVIRIN]		32.5	10.1	26.8	selectivity ratio [8]: 4.47
Fc1ccc2nc(-c3cc(-c4ccccc4)nn3-c3ccccc3)ccc2c1	126	5.13	3.02	98.3	

From ChEMBL document CHEMBL4130503, “Discovery of novel diarylpyrazolylquinoline derivatives as potent anti-dengue virus agents” (Eur J Med Chem, 2017)
